Tests used:
Mus musculus [1] = experiment: Immunostimulatory activity in Kunming mouse xenografted with […] cells assessed as change in thymus mass at 10 mg/kg, po qd for 10 days (reference value: 1.83 +/- 0.85 mg/kg); type: functional
[2] = Growth inhibition of human QSG7701 cells at 50 uM after 48 hrs by MTT assay; details: read-out: GI
Outline: (§1)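 QSG-7701 human hepatocytes seeded at 5×10^3 cells/mL in 96-well plates. Compounds were dissolved in DMSO and diluted in RPMI 1640 (final DMSO <0.1%), in triplicate, for 48 h. MTT (5 mg/mL stock) was added for 2 h, and formazan was dissolved in DMSO. OD was read at 570 nm (450 nm reference). IC50 is the concentration giving 50% absorbance reduction versus vehicle control.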

Mus musculus [3] = experiment: Immunostimulatory activity in Kunming mouse xenografted with […] cells assessed as change in spleen mass at 5 mg/kg, po qd for 10 days (reference value: 6.61 +/- 1.84 mg/kg); type: functional
H22 (Mus musculus) = experiment: Antitumor activity against mouse H22 cells xenografted in Kunming mouse assessed as reduction in tumor weight at 5 mg/kg, po qd for 10 days; details: 240 h
Mus musculus [4] = experiment: Toxicity in Kunming mouse xenografted with human H22 cells assessed as change in body weight at 20 mg/kg, po qd for 10 days (reference value: 23.4 +/- 2.8 g); type: organism-based; design: dose 20 mg/kg, route oral; details: in vivo, 240 h
[5] = Growth inhibition of human QSG7701 cells after 48 hrs by MTT assay; details: QSG7701, 48 h; outline: as §1
Mus musculus [6] = experiment: Immunostimulatory activity in Kunming mouse xenografted with […] cells assessed as change in spleen mass at 10 mg/kg, po qd for 10 days (reference value: 6.61 +/- 1.84 mg/kg); type: functional
Mus musculus [7] = experiment: Immunostimulatory activity in Kunming mouse xenografted with […] cells assessed as change in thymus mass at 5 mg/kg, po qd for 10 days (reference value: 1.83 +/- 0.85 mg/kg); type: functional
H22 = experiment: Antitumor activity against human H22 cells xenografted in Kunming mouse assessed as reduction in tumor volume at 20 mg/kg, po qd for 10 days; details: 240 h, read-out: INH
Mus musculus [8] = experiment: Toxicity in Kunming mouse xenografted with […] cells assessed as change in body weight at 20 mg/kg, po qd for 10 days (reference value: 24.8 +/- 1.1 g); type: organism-based; design: dose 20 mg/kg, route oral; details: in vivo, 240 h

CC(C)=CCC[C@](C)(O)[C@H]1CC[C@]2(C)[C@@H]1[C@H](O)C[C@@H]1[C@@]3(C)CC[C@H](O[C@@H]4O[C@H](CO)[C@@H](O)[C@H](O)[C@H]4O)C(C)(C)[C@@H]3CC[C@]12C [GINSENOSIDE RH2]
Activity (Mus musculus [1]): 2.09 mg/g | inhibition at 48 h, 50 µM [2]: 83% | Activity (Mus musculus [3]): 5.48 mg/g | inhibition in vivo at 5 mg/kg (H22 (Mus musculus)): 53% | Activity (Mus musculus [4]): 23.2 g | IC50 [5]: 37.3 µM | Activity (Mus musculus [6]): 5.35 mg/g | Activity (Mus musculus [7]): 2.25 mg/g

O=P1(N(CCCl)CCCl)NCCCO1 (configuration not stated) [CYCLOPHOSPHAMIDE ANHYDROUS]
inhibition in vivo at 20 mg/kg (H22): 72%

CCCCCCCC(=O)OC[C@H]1O[C@@H](O[C@H]2CC[C@]3(C)[C@H]4C[C@@H](OC(=O)CCCCCCC)[C@@H]5[C@@H]([C@@](C)(O)CCC=C(C)C)CC[C@@]5(C)[C@]4(C)CC[C@H]3C2(C)C)[C@H](O)[C@@H](O)[C@@H]1O
Activity (Mus musculus [1]): 3.42 mg/g | inhibition at 48 h, 50 µM [2]: 18% | Activity (Mus musculus [3]): 5.27 mg/g | inhibition in vivo at 5 mg/kg (H22 (Mus musculus)): 52% | IC50 [5]: 80.5 µM | Activity (Mus musculus [8]): 27.1 g | Activity (Mus musculus [6]): 6.31 mg/g | Activity (Mus musculus [7]): 2.15 mg/g

Reference: ChEMBL document CHEMBL1944612, “Structural modification of ginsenoside Rh(2) by fatty acid esterification and its detoxification property in antitumor” (Bioorg Med Chem Lett, 2012)
